# Reference: BindingDB's records for doi:10.1021/jm00096a020 (University of California, 1992)
# Values joined by “and” are separate entries in the source; they are usually repeats but may differ in a detail not shown here. Identical values can stand only once.
# Tests used:
# [1] = system: HIV-2 protease; assay: Inhibitory concentration against HIV-2 protease
# How it was run: (§1)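 Purified recombinant HIV PR activity was followed by cleavage of a decapeptide substrate. Incubation was 30–45 min at 37 °C, and hydrolysis products were quantified by HPLC.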
# [2] = molecular target: T1, Pol polyprotein (Human immunodeficiency virus 2, UniProt P88142); assay: ChEBML_159124
# From the text: (§2) Inhibition of HIV-2 protease in 5%DMSO
# [3] = system: HIV-1 protease; assay: Inhibitory concentration against HIV-1 protease; how it was run: as §1
# [4] = molecular target: T2, Human immunodeficiency virus type 1 protease (Human immunodeficiency virus 1, UniProt Q72874); assay: Inhibition of HIV-1 protease in 10% fetal calf serum(FCS)
# How it was run: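 COS A6 cells, which constitutively release viral capsids, were exposed to inhibitor in Dulbecco's PBS for 15 min. An equal volume of medium with 10% FCS plus inhibitor was then added and incubation continued for 3.75 h. Capsids were isolated from the supernatant, and polyprotein processing was scored as p24 by ELISA.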
# [5] = molecular target: T1, Pol polyprotein; assay: as §2; how it was run: as §1
# [6] = molecular target: T2, Human immunodeficiency virus type 1 protease; assay: Inhibition of HIV-1 protease in 5%DMSO; how it was run: as §1
# [7] = molecular target: T2, Human immunodeficiency virus type 1 protease; assay: (§3) Inhibitory concentration against HIV-1 protease in the absence of DMSO
# How it was run: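 The water-soluble dipotassium salt was tested against aspartyl proteases with no DMSO present, and IC50 values were determined.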
# [8] = molecular target: HIV-2 protease (Human immunodeficiency virus 2); assay: Inhibitory concentration against HIV-2 protease in the absence of DMSO
# [9] = molecular target: HIV-2 protease (Human immunodeficiency virus 2); assay: In vitro Inhibitory activity against HIV-2 protease in the presence of 5%DMSO
# [10] = molecular target: T2, Human immunodeficiency virus type 1 protease; assay: Binding affinity against HIV-1 protease
# How it was run: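 Purified recombinant HIV-1 protease (6 × 10^-4 mg/mL) preincubated 1 min with inhibitor in 50 mM sodium acetate pH 5.5, 1 mM DTT, 1 mM EDTA, 1 M NaCl. Decapeptide substrate then added, 30–45 min at 37 °C. Activity read by HPLC quantitation of hydrolysis products. Inhibition plotted as a Dixon plot at several substrate concentrations.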
# [11] = system: HIV-2 protease; assay: ChEBML_158058
# From the text: In vitro Inhibitory activity against HIV-2 protease in the presence of 5%DMSO
# [12] = molecular target: T2, Human immunodeficiency virus type 1 protease; assay: ChEBML_79800; from the text: as §3
# T1 sequence (P88142 whole entry): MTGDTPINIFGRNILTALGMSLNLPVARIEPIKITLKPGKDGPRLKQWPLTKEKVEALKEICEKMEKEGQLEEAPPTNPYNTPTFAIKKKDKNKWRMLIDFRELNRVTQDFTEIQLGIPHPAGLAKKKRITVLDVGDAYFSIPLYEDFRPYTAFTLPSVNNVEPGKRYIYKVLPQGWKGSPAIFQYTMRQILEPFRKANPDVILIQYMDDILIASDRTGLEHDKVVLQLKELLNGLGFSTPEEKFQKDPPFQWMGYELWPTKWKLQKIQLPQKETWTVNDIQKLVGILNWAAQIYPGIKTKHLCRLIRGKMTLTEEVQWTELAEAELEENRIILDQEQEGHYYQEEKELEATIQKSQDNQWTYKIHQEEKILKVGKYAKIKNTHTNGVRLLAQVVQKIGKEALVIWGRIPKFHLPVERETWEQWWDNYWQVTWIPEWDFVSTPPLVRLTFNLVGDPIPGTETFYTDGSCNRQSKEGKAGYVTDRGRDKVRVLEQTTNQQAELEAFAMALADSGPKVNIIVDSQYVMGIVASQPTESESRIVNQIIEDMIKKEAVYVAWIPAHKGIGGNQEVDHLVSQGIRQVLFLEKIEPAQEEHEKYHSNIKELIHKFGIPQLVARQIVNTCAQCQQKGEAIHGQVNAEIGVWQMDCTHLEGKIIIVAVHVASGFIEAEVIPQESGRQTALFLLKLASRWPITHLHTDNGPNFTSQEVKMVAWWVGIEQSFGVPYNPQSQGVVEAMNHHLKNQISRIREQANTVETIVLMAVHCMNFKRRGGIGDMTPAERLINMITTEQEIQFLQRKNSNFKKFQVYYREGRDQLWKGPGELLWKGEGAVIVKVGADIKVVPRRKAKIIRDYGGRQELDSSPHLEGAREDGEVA
Compound,IC50 [1],IC50 [2],IC50 [3],IC50 [4],IC50 [5],IC50 [6],IC50 [7],IC50 [8],IC50 [9],Ki [10],IC50 [11],IC50 [12]
CC1=C(CCC(=O)O)c2cc3nc(cc4[nH]c(cc5[nH]c(cc1n2)c(C)c5C(COC(=O)C1=CC1)OC(=O)C1=CC1)c(C)c4C(COC(=O)C1=CC1)OC(=O)C1=CC1)C(C)=C3CCC(=O)O (stereo not drawn),230 nM,700 nM,50 nM,25000 nM and > 150000 nM,700 nM,185 nM,–,–,–,–,–,–
CC1=C(CCC(=O)O)/C2=C/c3c(CCC(=O)O)c(C)c4[n]3[Mn][n]3/c(c(C)c(C(COC(=O)C5=CC5)OC(=O)C5=CC5)/c3=C/C3=NC(=C\4)/C(C(COC(=O)C4=CC4)OC(=O)C4C=C4)=C3C)=C\C1=N2 (stereo not drawn),–,–,–,65000 nM,–,400 nM,100 nM,700 nM,1200 nM,85 nM,–,–
CC1=C(CCC(=O)O)/C2=C/c3c(CCC(=O)O)c(C)c4[n]3[Cu][n]3/c(c(C)c(C(COC(=O)C5=CC5)OC(=O)C5=CC5)/c3=C/C3=NC(=C\4)/C(C(COC(=O)C4=CC4)OC(=O)C4=CC4)=C3C)=C\C1=N2 (stereo not drawn),–,2200 nM,–,> 70000 nM,–,975 nM,725 nM,–,–,140 nM,470 nM,–

# More lines, in order of falling IC50 [4], values ahead:
IC50 [1],IC50 [2],IC50 [3],IC50 [4],IC50 [5],IC50 [6],IC50 [7],IC50 [8],IC50 [9],Ki [10],IC50 [11],IC50 [12],Compound
–,1500 nM,–,25000 nM,–,–,–,–,–,–,–,2250 nM,CC1=C(CCC(=O)O)/C2=C/c3c(CCC(=O)O)c(C)c4[n]3[Co][n]3/c(c(C)c(C(COC(=O)C5=CC5)OC(=O)C5=CC5)/c3=C/C3=NC(=C\4)/C(C(COC(=O)C4=CC4)OC(=O)C4=CC4)=C3C)=C\C1=N2 (stereo not drawn)
–,–,–,10000 nM,–,–,–,–,–,–,550 nM,–,CC1=C(CCC(=O)O)c2cc3nc(cc4[nH]c(cc5[nH]c(cc1n2)c(C)c5C(COC(=O)C1=CCC1)OC(=O)C1=CCC1)c(C)c4C(COC(=O)C1=CCC1)OC(=O)C1=CCC1)C(C)=C3CCC(=O)O (stereo not drawn)
